In the EternaBench riboswitch data:

System: MS2 coat protein
Assay: apparent Kd, MS2 coat protein; higher = weaker binding; RNA-MaP array
Summary of the method: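 RNA designs were transcribed from sequenced DNA templates on an Illumina sequencing chip and then incubated at room temperature with fluorescently labeled MS2 coat protein at 1.5 nM to 3 μM, with or without input ligand, in Tris-HCl pH 7.5 buffer containing KCl, MgCl2, BSA, DTT, tRNA and Tween20. Incubation lasted 0.8–1.5 h at the lowest protein concentrations and 10–20 min at the highest. Apparent Kd is the median of binding-curve fits made for each cluster. Designs measured on fewer than 10 clusters were excluded.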

[1] = designed as: ON switch for flavin mononucleotide, no ligand
[2] = ligand present: flavin mononucleotide, designed as: ON switch for flavin mononucleotide
[3] = designed as: OFF switch for flavin mononucleotide, no ligand
[4] = ligand present: flavin mononucleotide, designed as: OFF switch for flavin mononucleotide
[5] = designed as: OFF switch for theophylline, no ligand
[6] = ligand present: theophylline, designed as: OFF switch for theophylline
[7] = designed as: ON switch for theophylline, no ligand
[8] = ligand present: theophylline, designed as: ON switch for theophylline

For “CUAAAACAUGAGGAUCACCCAUGUGUUUAGCGCAGAGGAUAUUGGGAUUGGUUGCUCGCUCAAGAAGGCUGAUUGG”, the “apparent Kd” value [1] was 8.55 nM and the “apparent Kd” value [2] was 7.02 nM.
In the case of “UUAGUAACCACAGGAUAUGCGGACGGGUGAAGGGCAGAAGGGUGGGAGUGCACAUGAGGAUCACCCAUGUAACACGCCAUAUUU”, the “apparent Kd” value [1] is reported as 17.7 nM and the “apparent Kd” value [2] is reported as 8.65 nM.
For “AUACAAGCAAUGGAGGAUAUCGCAGAAAUCACAUGAGGAUCACCCAUGUCUUACCGUAUGUCGAGCGAGAAGGCCACGGUGCGAGU”, the “apparent Kd” value [1] was 35.5 nM and the “apparent Kd” value [2] was 17.3 nM.
With “CUCCUCGUAGGAUAUCGCACCGCGUACAUGAGGAUCACCCAUGUGAUUCUAUAGAUUAAGCGAGAAGGACGACAGG” the “apparent Kd” value [3] was 376 nM and the “apparent Kd” value [4] was 269 nM.
For “UCCUAGCGACAGAAGGUAGGCAAGAGACGCCCUCAACGACAUGAGGAUCACCCAUGUGGGACCACUAAGGAUAUGUAUGCCGAC”, the “apparent Kd” value [3] was 84.6 nM and the “apparent Kd” value [4] was 66.5 nM.
With “CCUUUUAUUAAUGAUACCAGCGUAUUAAGCAUCACCUUGGACAUGAGGAUCACCCAUGUACGCCCUUGGCAGCAUACCACUGGGU” the “apparent Kd” value [5] was 42.5 nM and the “apparent Kd” value [6] was 53.4 nM.
For “GGUUAACAUGAGGAUCACCCAUGUUAGGAUAUGCUACAGAGUCUGGUCCCUGGAAAUGGCAGAAGGAACGUGUU”, the “apparent Kd” value [3] was 17.2 nM and the “apparent Kd” value [4] was 16.2 nM.
“GCAUUCGGAUUAGGAUAUCUACAUCAUUCGUUUGGGAUAGAGCUACAUGAGGAUCACCCAUGUGUAGAGAAGGAAUAUGAACAC” was tested, and the “apparent Kd” value [1] was 79 nM and the “apparent Kd” value [2] was 83.9 nM.
With “GAAUGGAAACUAGGAUAUCGGCAGGAGCGGGAGCGAGAAGGAGUUUACUCGGUAUACAUGAGGAUCACCCAUGUGGGUGUGCUG” the “apparent Kd” value [3] was 294 nM and the “apparent Kd” value [4] was 252 nM.
In the case of “GCUGCACAUGAGGAUCACCCAUGUACCCUACUGAGAGGAUAUGUGAUCCGUUAGCAAUCCACAGAAGGCUCGGUUC”, the “apparent Kd” value [1] is reported as 51.2 nM and the “apparent Kd” value [2] is reported as 10.5 nM.
With “UAAGACGCAGGAUAUACAUGAGGAUCACCCAUGUGCAUACAAGUCAAGAGGUACAUAAGUAGAAGGGCGUGGAU” the “apparent Kd” value [3] was 9.42 nM and the “apparent Kd” value [4] was 14.7 nM.
With “CCCACAAGCACGGCCGCCACUAUAUUAAUUACUGUCCUAGAACAUGAGGAUCACCCAUGUUAAUGUAGGACCGGGUGCGGGCCCG” the “apparent Kd” value (designed as: OFF switch for tryptophan, no ligand) was 9.57 nM and the “apparent Kd” value (ligand present: tryptophan, designed as: OFF switch for tryptophan) was 12.8 nM.
For “ACACGUGACAAGGAUACCAGCCUGGCUAGUUCAAACCCUCACAUGAGGAUCACCCAUGUAGGCCCUUGGCAGCCUAUAGUCUAAG”, the “apparent Kd” value [5] was 31.9 nM and the “apparent Kd” value [6] was 83.9 nM.
With “GAAUCUACAAACGAUACCAGAUCCGGCUGCCACAUGAGGAUCACCCAUGUCUAGCGACUCAUCCCUUGGCAGCGUGUGCAUCCCG” the “apparent Kd” value [7] was 508 nM and the “apparent Kd” value [8] was 781 nM.
With “UGGCACAAGUUAGGAUAUAGCACUUCUGUAAAGCUAGAAGGAACGUUGCACAUGAGGAUCACCCAUGUCAGUAAUUGAUAUGUA” the “apparent Kd” value [3] was 10.1 nM and the “apparent Kd” value [4] was 12.6 nM.
“CUUCGGCCCAGGGAGAUGACCACAUGAGGAUCACCCAUGUACAGAAGGAGUAUCGGUAGGCCAUACUAGGAUAUGUGAAUAGAC” was tested, and the “apparent Kd” value [1] was 25.8 nM and the “apparent Kd” value [2] was 31.4 nM.
With “CAAAGUUUUAAGAAGGGAUCGAUUAGAUUCACAUGAGGAUCACCCAUGUAGCCGGGACGGAGAGAUCAGGAUAUUAAAGAUGUC” the “apparent Kd” value [3] was 55.8 nM and the “apparent Kd” value [4] was 31.9 nM.
“AAAGGUCAGGAGAAGGUGCCUCUAUUACGUCGGCAAGGAUAUCCACAGCGGGCGAUUAUGCGUACAUGAGGAUCACCCAUGUUA” was tested, and the “apparent Kd” value [3] was 92.3 nM and the “apparent Kd” value [4] was 43.5 nM.
With “CCAGAAGCAGGAUAUACAUGAGGAUCACCCAUGUUAAACAAUAUGACGAGCAUAGUCAGUAGAAGGGCAACUCA” the “apparent Kd” value [3] was 18.8 nM and the “apparent Kd” value [4] was 16.1 nM.
“UACCUUAACACGGCCGCCACUCUCUAAUAGGAUCAUGGUACCGCACAUGAGGAUCACCCAUGUUUGAGGACCGGGUGUUAUGAAG” was tested, and the “apparent Kd” value (designed as: ON switch for tryptophan, no ligand) was 15.1 nM and the “apparent Kd” value (ligand present: tryptophan, designed as: ON switch for tryptophan) was 28.7 nM.
In the case of “GUCAUUCUCAACAUGAGGAUCACCCAUGUCGGUUAUCUGGGCUAGGAUAUCACGAUGCCACUGCGUGAGAAGGAGCGUUCGAUA”, the “apparent Kd” value [3] is reported as 67.3 nM and the “apparent Kd” value [4] is reported as 27.5 nM.
In the case of “UGAGAUAACGCAGGAUAUCAUGCGGCAGUGUAGUGAGAAGGGCGAAUGCAAGGGUCAGACAUGAGGAUCACCCAUGUUCAUAGC”, the “apparent Kd” value [3] is reported as 17.2 nM and the “apparent Kd” value [4] is reported as 12.5 nM.
In the case of “CCACCCGACAUGAGGAUCACCCAUGUAGAUGAUCCUGUACCAUAGGAUAUAGGCGUAAGAGAGAUCUAGAAGGAUGUACAACCC”, the “apparent Kd” value [3] is reported as 108 nM and the “apparent Kd” value [4] is reported as 73.5 nM.
In the case of “AUGUUCCGUUAGAAGGUGUUGAGUGGAGGCUCACAAGGAUAUAACUUCCUCGUCGAUGACAUGAGGAUCACCCAUGUAGCACAA”, the “apparent Kd” value [3] is reported as 50.3 nM and the “apparent Kd” value [4] is reported as 38.1 nM.
For “CCGAGCACAGGAUAUACAUGAGGAUCACCCAUGUAUACGAAUACGACACAUCCUGCGUGUAGAAGGGUGGCAAA”, the “apparent Kd” value [3] was 6.47 nM and the “apparent Kd” value [4] was 6.22 nM.
“UACCGGUGACUCGAUACCAGUCCUCUAAAAUACAUGAGGAUCACCCAUGUAACCUUCCCAGACCCUUGGCAGCGACACAUGGAUA” was tested, and the “apparent Kd” value [7] was 145 nM and the “apparent Kd” value [8] was 38.2 nM.
